Active and inactive are the calls of the source. No cut-off for these calls is given here. Where a SMILES comes first, the peptide text is derived from it.
Key:
Streptococcus pyogenes [1] = experiment: Inhibition of Streptococcus pyogenes His-tagged IdeS expressed in Escherichia coli BL21 using IgG1 as substrate at 30 mM incubated for 15 mins prior to substrate addition measured after 20 mins
How it was run: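 IdeS with tag removed (TEV cleavage, Ni2+ and size-exclusion repurification), stored in PBS. Enzyme preincubated 15 min at room temp with analogue (30 mM stock in 50% DMSO/phosphate pH 7.4) before adding human IgG1. Final IdeS 0.8 μM, analogue at 4.8×10^3 molar excess. 20 min at 37 °C, stopped with iodoacetamide. Triplicates, PBS-for-IdeS controls. Read by SPR as fraction of active IdeS from an IdeS standard curve.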

Papain (Carica papaya) = biological target: T1, Papain (Carica papaya) (UniProt P00784); experiment: Inhibition of papaya papain using Nalpa-benzoyl-DL-arginine 4-nitroanilide hydrochloride as substrate at 30 mM incubated for 10 mins prior to substrate addition measured after 2 hrs by colorimetry
T1 sequence (whole entry): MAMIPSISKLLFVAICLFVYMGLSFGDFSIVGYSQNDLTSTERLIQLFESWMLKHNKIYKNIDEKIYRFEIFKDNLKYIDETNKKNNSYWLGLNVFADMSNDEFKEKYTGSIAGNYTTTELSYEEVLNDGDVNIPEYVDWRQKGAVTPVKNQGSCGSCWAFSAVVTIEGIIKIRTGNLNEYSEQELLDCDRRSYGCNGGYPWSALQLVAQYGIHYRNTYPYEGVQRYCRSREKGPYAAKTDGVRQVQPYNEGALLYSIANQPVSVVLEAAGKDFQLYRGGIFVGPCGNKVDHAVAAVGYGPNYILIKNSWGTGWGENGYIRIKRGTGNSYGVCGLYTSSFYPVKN
How it was run: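 Papain in pH 6.2 phosphate buffer with 1.23 mM EDTA and 1.23 mM DTT, preincubated 10 min at room temp with compound (30 mM stock in 50% DMSO/phosphate pH 6.2). Final papain 0.9 μM, compound at 4.8×10^3 molar excess. Substrate added from 100 mM DMSO stock, 2 h at 37 °C, stopped with acetic acid, Abs405 read. Duplicates on two occasions. Activity relative to no-inhibitor control.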

[2] = biological target: T2, Streptopain (Streptococcus pyogenes) (UniProt P0C0J0); experiment: Inhibition of Streptococcus pyogenes 5448 SpeB using n-bezoyl-proline-phenylalanine-arginine-p-nitroanilide hydrochloride as substrate at 30 mM incubated for 15 mins prior to substrate addition measured after 30 mins by colorimetry
T2 sequence (whole entry): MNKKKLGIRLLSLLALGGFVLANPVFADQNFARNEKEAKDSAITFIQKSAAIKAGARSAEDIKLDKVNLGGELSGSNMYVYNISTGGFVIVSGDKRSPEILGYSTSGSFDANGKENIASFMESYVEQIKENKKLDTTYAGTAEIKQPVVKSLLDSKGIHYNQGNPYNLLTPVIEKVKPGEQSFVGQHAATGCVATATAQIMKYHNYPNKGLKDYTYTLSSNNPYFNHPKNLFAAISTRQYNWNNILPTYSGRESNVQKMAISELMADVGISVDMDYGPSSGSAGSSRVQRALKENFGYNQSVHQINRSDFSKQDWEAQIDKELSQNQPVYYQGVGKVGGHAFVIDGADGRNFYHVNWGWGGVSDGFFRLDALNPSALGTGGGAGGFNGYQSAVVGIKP
How it was run: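 SpeB purified from S. pyogenes 5448 culture supernatant (ammonium sulfate precipitation, ion exchange), activated with 2 mM DTT 30 min at 37 °C. Activated enzyme preincubated 15 min at room temperature with analogue (30 mM stock in 50% DMSO/phosphate pH 7.4; 4.8×10^3 molar excess over 0.28 μM final SpeB). Then 1 mM BPFA substrate in 0.1 M phosphate pH 6 added; OD405 change recorded. Activity expressed relative to uninhibited enzyme.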

Streptococcus pyogenes [3] = experiment: Inhibition of Streptococcus pyogenes His-tagged IdeS expressed in Escherichia coli BL21 using IgG1 as substrate at 30 mM incubated for 15 mins prior to substrate addition measured after 20 mins by SDS-PAGE analysis
How it was run: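 Tag-free IdeS (TEV-cleaved, repurified) preincubated 15 min at room temp with peptide or analogue (30 mM stock in 50% DMSO/phosphate pH 7.4), then IgG1 substrate added. Final IdeS 0.8 μM with 4.8×10^3 molar excess of compound. 20 min at 37 °C, quenched with iodoacetamide, IgG cleavage products detected by SDS-PAGE. Triplicates plus enzyme-free controls.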

[4] = Inhibition of Streptococcus pyogenes His-tagged IdeS expressed in Escherichia coli BL21 using IgG1 as substrate by SDS-PAGE analysis
How it was run: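 Ki by competitive-inhibition fit of initial velocities. 2 μM IdeS with repurified polyclonal IgG at 150, 100, 50, 20 or 10 μM, inhibitor at 5, 2, 0.5 mM or 5, 2.5, 1 mM. Initial cleavage read by non-reducing SDS-PAGE densitometry of IgG, single-cleaved IgG, F(ab')2 and 1/2Fc bands, weighted by mass.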

[5] = Selectivity ratio of Ki for Streptococcus pyogenes IdeS to Ki for papaya papain

## CC(C)C[C@H](N)C(=O)NCC(=O)N1CCC[C@@H](N2CCC[C@H]2C(N)=O)C1
Streptococcus pyogenes [1]
  inhibition: Active
Papain (Carica papaya)
  inhibition: Active
[2]
  inhibition: Active

## NCC(=O)NCC(=O)N1CCC[C@H]1C(=O)N[C@@H](CO)C(=O)O (H-GGPS-OH)
Streptococcus pyogenes [3]
  inhibition: inactive

## CC(C)C[C@H](N)C(=O)NCC(=O)N1CCC[C@H](N2CCC[C@H]2C(N)=O)C1
Streptococcus pyogenes [1]
  inhibition: Active
[2]
  inhibition: Active

## CCN(CC(N)=O)[C@@H]1CCCN(C(=O)[C@H](CC(C)C)NC(=O)[C@@H](N)CC(C)C)C1
Streptococcus pyogenes [1]
  inhibition: Active
[2]
  inhibition: Active

## CC(C)C[C@H](N)C(=O)N1CCC[C@@H](NCC(N)=O)C1
Streptococcus pyogenes [1]
  inhibition: Active
Papain (Carica papaya)
  inhibition: inactive
[2]
  inhibition: inactive
[4]
  Ki: 5.7 mM
[5]
  Ratio Ki: 16

## NCC(=O)NCC(=O)O (H-Gly-Gly-OH)
Streptococcus pyogenes [1]
  inhibition: Active
Streptococcus pyogenes [3]
  inhibition: inactive

## CC(C)C[C@H](N)C(=O)N1CCC[C@H](NCC(=O)N2CCC[C@H]2C(N)=O)C1
Streptococcus pyogenes [1]
  inhibition: Active
Papain (Carica papaya)
  inhibition: Active
[2]
  inhibition: inactive

## CC(C)C[C@H](NC(=O)[C@@H](N)CC(C)C)C(=O)N1CCC[C@@H](NCC(N)=O)C1
Streptococcus pyogenes [1]
  inhibition: Active
[2]
  inhibition: inactive

## H-ELLGG-OH
Streptococcus pyogenes [3]
  inhibition: inactive

## NC(=O)CN[C@H]1CCCNC1
Streptococcus pyogenes [1]
  inhibition: Active
Papain (Carica papaya)
  inhibition: inactive
[2]
  inhibition: inactive
[4]
  Ki: 6.7 mM
[5]
  Ratio Ki: 16

## CC(C)C[C@H](N)C(=O)NCC(=O)NCC(=O)N1CCC[C@H]1C(=O)O (H-LGGP-OH)
Streptococcus pyogenes [1]
  inhibition: Active
Streptococcus pyogenes [3]
  inhibition: inactive

## CCN(CC(N)=O)[C@H]1CCCN(C(=O)[C@H](CC(C)C)NC(=O)[C@@H](N)CC(C)C)C1
Streptococcus pyogenes [1]
  inhibition: Active
[2]
  inhibition: Active

## CC(C)C[C@H](NC(=O)[C@@H](N)CC(C)C)C(=O)NCC(=O)NCC(=O)O (H-LLGG-OH)
Streptococcus pyogenes [1]
  inhibition: Active
[2]
  inhibition: Active
Streptococcus pyogenes [3]
  inhibition: inactive

## NC(=O)[C@@H]1CCCN1C(=O)CN[C@H]1CCCNC1
Streptococcus pyogenes [1]
  inhibition: Active

## H-LLGGPS-OH
Streptococcus pyogenes [3]
  inhibition: inactive

## NC(=O)CN[C@@H]1CCCNC1
Streptococcus pyogenes [1]
  inhibition: Active
Papain (Carica papaya)
  inhibition: inactive
[2]
  inhibition: inactive

## NCC(=O)N1CCC[C@H](N2CCC[C@H]2C(N)=O)C1
Streptococcus pyogenes [1]
  inhibition: Active

## H-PELLGGPS-OH
Streptococcus pyogenes [3]
  inhibition: inactive

## CC(C)C[C@H](N)C(=O)N1CCC[C@@H](NCC(=O)N2CCC[C@H]2C(N)=O)C1
Streptococcus pyogenes [1]
  inhibition: Active
[2]
  inhibition: inactive

## NC(=O)[C@@H]1CCCN1C(=O)CN[C@@H]1CCCNC1
Streptococcus pyogenes [1]
  inhibition: Active
Papain (Carica papaya)
  inhibition: Active

## CC(C)C[C@H](N)C(=O)N1CCC[C@H](NCC(N)=O)C1
Streptococcus pyogenes [1]
  inhibition: Active
Papain (Carica papaya)
  inhibition: inactive
[2]
  inhibition: inactive

## CC(C)C[C@H](NC(=O)[C@@H](N)CC(C)C)C(=O)N1CCC[C@H](NCC(N)=O)C1
Streptococcus pyogenes [1]
  inhibition: Active
[2]
  inhibition: inactive

## CC(C)[C@H](NC(=O)[C@H](CO)NC(=O)[C@@H]1CCCN1C(=O)CN)C(=O)O (H-GPSV-OH)
Streptococcus pyogenes [3]
  inhibition: inactive

## NCC(=O)N1CCC[C@@H](N2CCC[C@H]2C(N)=O)C1
Streptococcus pyogenes [1]
  inhibition: Active
